Assay outcomes deposited in PubChem by Johns Hopkins Ion Channel Center.
MrgX1 allo act: allosterically activates human MrgX1 receptor signaling; Q96LB2; MrgX1-HEK293, Fluo-4 calcium flux, FDSS; stronger effect = higher value; B-score at 10 µM; hit rate 0.63% among 310,000; AID 588675;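 active = plate-corrected calcium response at least 3 library SD above typical, normal starting fluorescence, not activating the receptor alone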;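 note: compound read alongside a low EC10 to EC30 dose of BAM8-22 agonist; peak minus trough fluorescence over baseline measured at the second addition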
Target sequence (Q96LB2 whole entry, looked up): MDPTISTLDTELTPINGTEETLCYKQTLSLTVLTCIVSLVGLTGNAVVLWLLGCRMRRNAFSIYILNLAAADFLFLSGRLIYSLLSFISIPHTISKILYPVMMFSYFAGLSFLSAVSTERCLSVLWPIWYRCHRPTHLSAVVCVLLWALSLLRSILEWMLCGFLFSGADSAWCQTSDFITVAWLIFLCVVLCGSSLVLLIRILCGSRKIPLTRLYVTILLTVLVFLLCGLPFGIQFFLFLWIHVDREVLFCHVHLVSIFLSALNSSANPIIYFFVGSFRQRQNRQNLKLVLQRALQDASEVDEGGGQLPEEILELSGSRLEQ
RGS4 act: RGS4 potentiation or activation; HEK293 M3R/inducible RGS4, carbachol calcium flux Fluo4; stronger effect = lower value; B-score at 10 µM; hit rate 0.92% among 310,000;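 active = B-score of the integrated calcium signal more than 4 SD below the library mean, with starting fluorescence not abnormally high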;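 note: negative B-score means reduced calcium response which marks RGS4 activation or potentiation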
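System – HEK293 FlpIn-TREx cells, stable M3R, doxycycline-inducible RGS4 · Reagent – ECmax carbachol challenge · Times – compound preincubation 20 min at room temperature before agonist · Technique – Fluo4 fluorescence kinetic imaging of calcium · Measure – B score of integrated Fluo4 ratio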
MrgX1 ag: agonists of human MrgX1 receptor; MrgX1-HEK293 cells, Fluo-4 calcium fluorescence, agonist mode; stronger effect = higher value; B-score at 10 µM; Q96LB2; hit rate 0.44% among 310,000;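 active = calcium response B-score plate-corrected fluorescence ratio at least 3 library SD, with starting fluorescence B-score inside 5 SD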
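Test system: HEK293 cells stably expressing human MrgX1 receptor; amount: 15,000 cells per well; doses: compound delivered in addition one of three; times: overnight plating before 1 h dye loading; detection: Fluo-4 NW calcium-flux fluorescence, kinetic read; read-out basis: B-scored fluorescence response ratio; controls: positive and negative controls per plate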
MrgX1 antag: human MrgX1 receptor antagonism, primary screen; Q96LB2; B-score at 10 µM; MRGX1-HEK293 calcium flux, Fluo-4, BAM8-22 antagonism; stronger effect = lower value; hit rate 1.3% among 310,000; AID 588676;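 active = calcium-response B-score plate-corrected more than 3 library SD below zero, starting fluorescence within 5 deviations, no agonist response on first addition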;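 note: peak minus trough fluorescence over baseline after final BAM8-22 challenge near maximal dose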
RGS4 inh: human RGS4 inhibition | hit rate 0.45% among 310,000 | HEK293 M3R/RGS4 inducible, Fluo-4 calcium flux; stronger effect = higher value; triggered by carbachol at its EC20 | AID 463165 | B-score at 10 µM;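 active = B-score, a plate-corrected calcium signal, over three deviations above library mean, with baseline fluorescence within five deviations of library mean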;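 note: RGS4 expression induced by doxycycline in cells with stable M3 receptor; B-score is computed from the integrated fluorescence ratio over baseline after carbachol; higher B-score means a larger calcium signal and so more RGS4 inhibition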
Target sequence (P49798 whole entry, looked up): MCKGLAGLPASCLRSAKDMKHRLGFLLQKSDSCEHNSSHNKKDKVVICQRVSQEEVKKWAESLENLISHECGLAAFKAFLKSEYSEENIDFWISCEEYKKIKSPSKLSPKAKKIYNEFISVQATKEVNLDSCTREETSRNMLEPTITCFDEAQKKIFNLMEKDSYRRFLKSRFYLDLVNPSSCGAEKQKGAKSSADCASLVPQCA
RGS4 block valid: validation of RGS4 inhibitors; shares compounds with RGS4 inh; hit rate 65% among 1,700; AID 492999; HEK293 M3R/RGS4, carbachol calcium Fluo-4 fluorescence; carbachol added at its EC20; 0 = buffer wells, 100 = carbachol control; calcium response, % at 10 µM;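 active = duplicate-averaged calcium response above the buffer-only control mean plus 5 SD of those controls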;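 note: integrated fluorescence ratio F max minus min over baseline F0; higher response in RGS4-induced cells means RGS4 inhibition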
RGS4 uninduced: non-induced cell nonspecific activity of RGS4 inhibitors; shares compounds with RGS4 inh; HEK293 M3R non-induced, carbachol calcium Fluo-4; submaximal (EC20) carbachol stimulus; buffer wells 0%, carbachol control wells 100%; activity (percent), % at 10 µM; hit rate 20% among 1,900; call rule not given here;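 note: RGS4 induction absent so cells express M3R without RGS4; higher means more calcium signal and flags a non-specific hit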
M3R basal Ca ctr: signal in non-induced cells without carbachol, RGS4 inhibitor counter-screen; shares compounds with RGS4 inh; HEK293 M3R/RGS4 non-induced, Fluo-4 calcium, no carbachol; normalised: buffer wells 0%, carbachol wells 100%; calcium response (agonist-mode artifact), % at 10 µM; hit rate 22% among 1,900; AID 493001;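 active = duplicate-averaged calcium rise in uninduced cells above buffer wells' mean plus 5 SD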
Starred values were filed as active, the others as inactive; i = inactive; nt = no result shown. In the library only some 3.5% were active in any assay of this set; here they are far more common.

SMILES	MrgX1 allo act	RGS4 act	MrgX1 ag	MrgX1 antag	RGS4 inh	RGS4 block valid	RGS4 uninduced	M3R basal Ca ctr
Brc1ccc(C2Nc3cccc4cccc(c34)N2)o1	i	i	i	i	5.2*	i	i	i
OCC1OC(n2cnc3c(NC4CCCC4)ncnc32)C(O)C1O (configuration not stated)	i	i	i	i	4.7*	41%*	i	312%*
CC(C)Sc1cc(N2CCOCC2)nc(-c2ccc(Cl)cc2)n1	i	i	i	i	5.2*	12%*	28%*	i
Cc1cc(C)c2sc(NNC(=O)c3ccc(S(=O)(=O)N4CCc5ccccc5C4)cc3)nc2c1	i	i	i	i	i	nt	i	i
CC(C)n1c(O)c(N=NC(=O)Cn2ccc(C(F)(F)F)n2)c2ccccc21	i	i	i	i	i	nt	nt	nt
CCOc1ccc(NCc2nnc(SCC(=O)Nc3cc(C)on3)n2-c2ccc(OC)cc2)cc1	i	i	i	i	7*	i	i	i
CCOc1cccc(-c2c(C(=O)N/N=C/c3ccco3)nnn2-c2nonc2N)c1	i	i	i	i	i	i	i	i
CCC1(CC)Cc2ccccc2-c2nc(NCCCO)[nH]c(=O)c21	i	i	i	i	37*	71%*	53%*	7.5%*
Cc1ccc2nc(N3CCN(C(=O)c4cccs4)CC3)c(C#N)cc2c1	i	i	i	i	i	nt	nt	nt
COc1ccc(-c2cnc(OC(C)(C)C)nc2OC(C)(C)C)cc1OC	i	i	i	i	i	nt	nt	nt
COc1cc(/C=C2\C(=O)ON=C2c2ccccc2)cc(Cl)c1O	i	-7.9*	90*	i	13*	40%*	i	253%*
COCCNC(=S)N(CCc1c(C)[nH]c2ccc(F)cc12)Cc1cccs1	i	i	i	i	i	i	i	i
COc1ccc(NC(=O)CN2CCN(S(=O)(=O)N3CCCCCC3)CC2)cc1	i	i	i	i	i	nt	nt	nt
CCOc1ccc(-c2nnc(SCC(=O)Nc3ccc4c(c3)c3ccccc3n4CC)n2N)cc1	i	i	i	i	i	i	i	i
CCOC(=O)c1cc(NC(=O)Nc2ccc(Br)cc2)c(C)nc1C	i	i	i	i	i	nt	nt	nt
Cc1ccc(C(CC(=O)c2ccc(Cl)cc2)C(=O)O)cc1 (configuration not stated)	i	i	i	i	i	nt	nt	nt
CCc1nnc(NC(=O)CSc2nc3cccnc3n2C2CCCCC2)s1	i	i	i	i	i	nt	nt	nt
Cc1onc(-c2ccccc2)c1NC(=O)N(CCC#N)Cc1cccs1	i	i	i	i	i	i	i	i
CCc1c(O)nc(SCC(=O)Nc2nc3ccccc3s2)n(C2CCCCC2)c1=O	i	i	i	i	5.8*	37%*	i	i
CCC(=O)Nc1ccc2c(c1)nc(CCNC(=O)c1ccco1)n2C	i	i	i	i	i	nt	i	i
COc1ccc(-c2cnnn2-c2ccc(NC(=O)c3ccco3)cc2)cc1OC	i	i	i	i	4.7*	6.0%*	i	i
CCc1ccc(N2CC(C(=O)Nc3ccc(F)cc3)CC2=O)cc1 (configuration not stated)	i	i	i	i	i	nt	nt	nt
Cc1cccc(C(=O)NCCc2ccccc2)c1	i	i	i	i	i	nt	nt	nt
Nc1nonc1-c1nc2ccccc2n1CC(=O)O	i	i	i	i	i	nt	nt	nt
Cc1ccc(C(=O)CNc2ccc(Cl)cc2)cc1	i	i	i	i	i	nt	nt	nt
SMILES	MrgX1 allo act	RGS4 act	MrgX1 ag	MrgX1 antag	RGS4 inh	RGS4 block valid	RGS4 uninduced	M3R basal Ca ctr
COc1ccc(CNC(=O)C(c2ccccc2F)N(C(=O)c2csnn2)C2CC2)cc1 (configuration not stated)	i	i	i	i	i	nt	nt	nt
CCC(=O)Nc1ccc(-c2nn3c(C)nnc3s2)cc1C	i	i	i	i	i	nt	nt	nt
C=C1C(=O)O[C@@H]2[C@H]1[C@@H](OC(=O)/C(C)=C/C)C/C(C)=C\C(=O)/C=C(\C)[C@@H]2O	i	i	i	i	i	nt	i	i
O=C(CCCc1ccccc1)NCCc1ccc(F)cc1	i	i	i	i	i	nt	nt	nt
COc1ccccc1-c1ccc(/C=C2/C=C(C)OC2=O)o1	i	i	i	i	i	nt	nt	nt
Cc1cccc2cc(C(c3nnnn3C(C)(C)C)N(Cc3ccco3)CC3CCCO3)c(=O)[nH]c12 (configuration not stated)	i	i	i	i	i	i	i	i
CCCCC1=CC2=C(c3ccco3)C(=O)C(C)(OC(=O)c3ccc(OC)cc3)C(=O)C2=CN1C1CCCC1 (configuration not stated)	i	i	i	i	i	i	i	102%*
N#Cc1ccc(OCC(O)CN2CCN(c3ncc(C(F)(F)F)cc3Cl)CC2)cc1 (configuration not stated)	i	i	i	i	i	nt	nt	nt
CCOC(=O)C1CCN(C(C(=O)NC2CCCC2)c2ccc(C)cc2)CC1 (configuration not stated)	i	i	i	i	5.3*	21%*	i	i
O=C(CN1C(=O)S/C(=C\C=C\c2ccccc2)C1=O)N1CCCCC1	i	i	i	i	i	nt	i	i
Cc1ccc(N2C(=O)Cc3ccccc3C2=O)cc1	i	i	i	i	i	i	i	i
O=C(CCc1nc2ccccc2c(=O)[nH]1)N1CCN(S(=O)(=O)c2cccc(F)c2)CC1	i	i	i	i	i	nt	nt	nt
CC1=NN(Cc2ccccc2)C(=O)C1C(c1ccc(Cl)cc1)C(C#N)C#N (configuration not stated)	i	i	i	i	i	i	i	7.0%*
COCCNC(=O)c1cn(Cc2c(F)cccc2Cl)nn1	i	i	i	i	i	nt	i	i
